Tested on: not listed separately; call rule not given here
Assay: Concentration that inhibits binding of [3H]ouabain against Digitalis receptor in dog heart microsomes; Not active at a concentration > 100 uM
Parameters: species or system Canis lupus familiaris, Microsome

| IC50 | Structure (SMILES) |
| --- | --- |
| Not Active | C[C@@H]1O[C@@H](O[C@H]2CC[C@@]3(C)[C@H](CC[C@@H]4[C@@H]3CC[C@]3(C)[C@@H]5CC[C@]43OC(=O)C5)C2)[C@H](O)[C@H](O)[C@H]1O |

Molecular target: Sodium/potassium-transporting ATPase subunit alpha-1 (Canis lupus familiaris, UniProt P50997)
Assay: Inhibition of [3H]ouabain binding to Digitalis receptor in dog heart microsomes
Procedure, shortened: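 Radioligand competition assay in dog heart muscle microsomes (membrane preparation), measuring [³H]ouabain binding with the test steroids present. Steroids were added in ethanol.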

| Structure (SMILES) | IC50 [nM] |
| --- | --- |
| COC(C[N+](=O)[O-])[C@H]1CC[C@]2(O)[C@@H]3CC[C@@H]4C[C@@H](O[C@@H]5O[C@@H](C)[C@H](O)[C@@H](O)[C@H]5O)CC[C@]4(C)[C@H]3CC[C@]12C (some centres not stated) | 30 |
| C[C@@H]1O[C@@H](O[C@H]2CC[C@@]3(C)[C@H](CC[C@@H]4[C@@H]3CC[C@]3(C)[C@@H](CCO)CC[C@]43O)C2)[C@H](O)[C@H](O)[C@H]1O | 660 |
| CC1OC(O[C@H]2CC[C@@]3(C)[C@H](CC[C@@H]4[C@@H]3CC[C@]3(C)[C@@H](CCN)CC[C@]43O)C2)C(O)C(O)C1O (some centres not stated) | 1890 |
| C[C@@H]1O[C@@H](O[C@H]2CC[C@@]3(C)[C@H](CC[C@@H]4[C@@H]3CC[C@]3(C)[C@@H](CCC(=O)O)CC[C@]43O)C2)[C@H](O)[C@H](O)[C@H]1O | 230 |
| C[C@@H]1O[C@@H](O[C@H]2CC[C@@]3(C)[C@H](CC[C@@H]4[C@@H]3CC[C@]3(C)[C@H](C(O)C[N+](=O)[O-])CC[C@]43O)C2)[C@H](O)[C@H](O)[C@H]1O (some centres not stated) | 4730 |
| C[C@@H]1O[C@@H](O[C@H]2CC[C@@]3(C)[C@H](CC[C@@H]4[C@@H]3CC[C@]3(C)[C@@H]5CC[C@]43OC5)C2)[C@H](O)[C@H](O)[C@H]1O | 2200 |
| C[C@@H]1O[C@@H](O[C@H]2CC[C@@]3(C)[C@H](CC[C@@H]4[C@@H]3CC[C@]3(C)[C@@H](C(O)CN)CC[C@]43O)C2)[C@H](O)[C@H](O)[C@H]1O (some centres not stated) | 3220 |
| C[C@@H]1O[C@@H](O[C@H]2CC[C@@]3(C)[C@H](CC[C@@H]4[C@@H]3CC[C@]3(C)[C@@H](CC[N+](=O)[O-])CC[C@]43O)C2)[C@H](O)[C@H](O)[C@H]1O | 45.5 |
| C[C@@H]1O[C@@H](O[C@H]2CC[C@@]3(C)[C@H](CC[C@@H]4[C@@H]3CC[C@]3(C)[C@@H](/C=C/[N+](=O)[O-])CC[C@]43O)C2)[C@H](O)[C@H](O)[C@H]1O | 8.3 |
| C[C@@H]1O[C@@H](O[C@H]2CC[C@@]3(C)[C@H](CC[C@@H]4[C@@H]3CC[C@]3(C)[C@@H](/C=C/C(=O)O)CC[C@]43O)C2)[C@H](O)[C@H](O)[C@H]1O | 13 |
| C[C@H]1O[C@@H](O[C@H]2[C@@H](O)C[C@H](O[C@H]3[C@@H](O)C[C@H](O[C@H]4CC[C@@]5(C)[C@H](CC[C@@H]6[C@@H]5CC[C@]5(C)[C@@H](C7=CC(=O)OC7)CC[C@]65O)C4)O[C@@H]3C)O[C@@H]2C)C[C@H](O)[C@@H]1O [DIGITOXIN] | 8 |
